5 compounds from ChEMBL document CHEMBL1137397, “Identification of selective, nonpeptidic nitrile inhibitors of cathepsin s using the substrate activity screening method” (J Med Chem, 2006) can be followed below.

One assay deals with T1, Cathepsin K (Homo sapiens, UniProt P43235).
T1 sequence (P43235 whole entry): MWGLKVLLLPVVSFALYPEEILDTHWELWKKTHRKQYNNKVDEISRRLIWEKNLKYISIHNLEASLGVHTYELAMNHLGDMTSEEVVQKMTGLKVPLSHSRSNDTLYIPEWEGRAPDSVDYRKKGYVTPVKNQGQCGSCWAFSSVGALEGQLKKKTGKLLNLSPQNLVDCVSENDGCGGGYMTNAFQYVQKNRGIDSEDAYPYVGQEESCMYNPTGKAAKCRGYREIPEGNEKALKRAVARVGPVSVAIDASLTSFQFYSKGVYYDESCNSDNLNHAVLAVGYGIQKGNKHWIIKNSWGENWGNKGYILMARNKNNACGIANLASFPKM
Briefly: Inhibition of cathepsin K. A digest of the protocol:
(§1)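 Cathepsins B (2 nM), K (10 nM) or L (0.03 nM) in pH 6.1 phosphate/NaCl/DTT/EDTA/Tween-20 buffer. Preincubated 5 min at 37 °C with five inhibitor levels (10-90% inhibition), in duplicate. Cbz-Phe-Arg-AMC added at 5 and 2.5 µM (B, K) or 0.6 and 0.3 µM (L). AMC read at ex 355/em 450 nm for 5 min. Ki by Dixon plot.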

In another assay the target is Procathepsin L (Homo sapiens, UniProt P07711). Nature of the assay: Inhibition of cathepsin L. A digest of the protocol:
as §1

A further assay has as its target Cathepsin S (Homo sapiens, UniProt P25774). Briefly: Inhibition of cathepsin S. An outline of the steps: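 Cathepsin S at 0.6 nM in pH 6.1 100 mM sodium phosphate with 100 mM NaCl, 1 mM DTT, 1 mM EDTA and 0.001% Tween-20. Enzyme preincubated 5 min at 37 °C with five inhibitor concentrations (10-90% inhibition), in duplicate. Cbz-Leu-Arg-AMC added at 5 and 2.5 µM, then AMC read (ex 355/em 450 nm) over 5 min. Ki by Dixon method.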

The target in a further assay is Cathepsin B (Homo sapiens, UniProt P07858). Briefly: Inhibition of cathepsin B. A digest of the protocol: as §1

Cathepsin S, sequence (P25774 whole entry): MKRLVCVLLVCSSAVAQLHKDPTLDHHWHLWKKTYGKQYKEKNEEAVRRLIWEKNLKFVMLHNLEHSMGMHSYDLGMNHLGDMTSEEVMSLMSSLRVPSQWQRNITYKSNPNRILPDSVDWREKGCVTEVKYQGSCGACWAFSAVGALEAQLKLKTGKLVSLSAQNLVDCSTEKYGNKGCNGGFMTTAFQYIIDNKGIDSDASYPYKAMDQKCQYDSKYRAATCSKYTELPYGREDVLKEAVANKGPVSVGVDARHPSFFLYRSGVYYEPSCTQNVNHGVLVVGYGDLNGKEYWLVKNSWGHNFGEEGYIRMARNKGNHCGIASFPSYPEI
Procathepsin L, sequence (P07711 whole entry): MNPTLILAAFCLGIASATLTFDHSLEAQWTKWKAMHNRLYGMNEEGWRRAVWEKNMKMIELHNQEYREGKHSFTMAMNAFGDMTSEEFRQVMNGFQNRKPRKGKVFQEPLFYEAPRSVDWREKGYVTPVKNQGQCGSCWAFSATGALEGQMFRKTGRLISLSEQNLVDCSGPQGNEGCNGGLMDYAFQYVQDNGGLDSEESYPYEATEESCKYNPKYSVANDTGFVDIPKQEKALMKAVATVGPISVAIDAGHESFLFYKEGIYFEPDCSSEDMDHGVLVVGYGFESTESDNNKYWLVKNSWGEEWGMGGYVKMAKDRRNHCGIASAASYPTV

A word on the IC50: it is the concentration at which inhibition is half-maximal. The term Ki denotes a dissociation constant, usually derived from enzyme kinetics or from competition with a known ligand. `CCCC[C@@H](C#N)n1cc([C@@](C)(NC(=O)c2ccsc2)C2CCC(C)CC2)nn1` (stereo not given in full): the half-inhibitory concentration (IC50) against Cathepsin K and against Procathepsin L was > 15 µM throughout. The inhibitory constant (Ki) on Cathepsin K is > 15 µM; at Procathepsin L it was > 15 µM; at Cathepsin S it was 0.015 µM.
On to `CCCC[C@@H](C#N)n1cc([C@@](C)(NC(=O)c2ccsc2)C(C)C)nn1`, for which the IC50 on Cathepsin B and against Procathepsin L was > 10 µM each time. For the same compound, the Ki is > 10 µM at Cathepsin B, 0.43 µM at Cathepsin K, > 10 µM on Procathepsin L and 0.42 µM at Cathepsin S.
For `CCCC[C@@H](C#N)n1cc([C@@](C)(NC(=O)c2ccccc2)C2CCCCC2)nn1`, the IC50 against Cathepsin B, against Cathepsin K and against Procathepsin L was > 10 µM in each case. The Ki on Cathepsin B was > 10 µM; at Cathepsin K, > 10 µM; on Procathepsin L, > 10 µM; at Cathepsin S it was 0.2 µM.
For the compound `CCCC[C@@H](C#N)n1cc([C@@](C)(NC(=O)c2ccccc2)C(C)C)nn1`, the IC50 at Cathepsin B and against Procathepsin L was > 10 µM in each case. For the same compound, the inhibition constant (Ki) at Cathepsin B is > 10 µM; at Cathepsin K, 0.88 µM; at Procathepsin L, > 10 µM; on Cathepsin S, 1.2 µM.
Consider `CCCC[C@@H](C#N)n1cc([C@@](C)(NC(=O)c2ccsc2)C2CCCCC2)nn1`, for which the concentration for half-maximal inhibition (IC50) against Cathepsin B and at Procathepsin L was > 10 µM each time. The Ki at Cathepsin B was > 10 µM; at Cathepsin K, 1.7 µM; at Procathepsin L, > 10 µM; at Cathepsin S, 0.018 µM.
